We go through five compounds from BindingDB's records for doi:10.1016/j.bmcl.2007.08.013 (Schering-Plough Research Institute, 2007).

Structures are written as SMILES.

The term IC50 denotes the concentration at which inhibition is half-maximal.

The target of experiment [1] is T1, Amyloid-beta precursor protein (Homo sapiens, UniProt P05067). The experiment is described as follows: Inhibition of gamma-secretase assessed as reduction of cell A-beta-40 level.
In experiment [2] the target is T1, Amyloid-beta precursor protein. Description: Inhibition of gamma-secretase assessed as reduction of membrane A-beta-40 level. In a few lines: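 Membrane-based γ-secretase assay with Aβ40 as read-out; IC50 in nM, reported as means of two experiments.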

T1 sequence (P05067 whole entry): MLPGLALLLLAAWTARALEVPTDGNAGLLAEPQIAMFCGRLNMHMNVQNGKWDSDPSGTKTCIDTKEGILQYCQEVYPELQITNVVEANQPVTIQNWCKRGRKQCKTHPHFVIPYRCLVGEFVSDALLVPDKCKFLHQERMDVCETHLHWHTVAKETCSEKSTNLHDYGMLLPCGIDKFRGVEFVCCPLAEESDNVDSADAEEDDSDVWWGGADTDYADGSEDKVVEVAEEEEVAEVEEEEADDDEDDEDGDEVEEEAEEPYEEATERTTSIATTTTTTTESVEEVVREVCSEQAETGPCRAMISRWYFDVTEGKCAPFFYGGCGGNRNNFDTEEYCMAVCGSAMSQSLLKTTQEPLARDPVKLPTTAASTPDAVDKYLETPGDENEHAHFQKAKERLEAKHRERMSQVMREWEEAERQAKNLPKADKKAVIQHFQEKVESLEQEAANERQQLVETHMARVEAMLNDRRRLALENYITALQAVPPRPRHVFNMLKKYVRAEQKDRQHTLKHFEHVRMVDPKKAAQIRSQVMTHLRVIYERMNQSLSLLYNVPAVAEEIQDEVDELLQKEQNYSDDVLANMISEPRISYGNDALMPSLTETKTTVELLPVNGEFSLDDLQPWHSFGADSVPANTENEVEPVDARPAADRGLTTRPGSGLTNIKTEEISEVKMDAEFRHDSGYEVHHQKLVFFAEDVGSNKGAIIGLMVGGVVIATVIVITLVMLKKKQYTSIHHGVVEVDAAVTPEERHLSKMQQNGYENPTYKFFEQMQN

For `CC[C@@H]1CCC[C@H](C2(OC(=O)N3CCC(CCO)(OC)CC3)CC2)N1S(=O)(=O)c1ccc(Cl)cc1` [1-((2R,6R)-1-(4-chlorophenylsulfonyl)-6-ethylpiperidin-2-yl)cyclopropyl 4-(2-hydroxyethyl)-4-methoxypiperidine-1-carboxylate], the results for the IC50 in experiment [1] and in experiment [2] were 20 nM and 9 nM, respectively.

With `CC[C@@H]1CCC[C@H](C2(OC(=O)N3CCC(N4CCCCC4)CC3)CC2)N1S(=O)(=O)c1cc(F)cc(F)c1` [1-((2R,6R)-1-(3,5-difluorophenylsulfonyl)-6-ethylpiperidin-2-yl)cyclopropyl 4-(piperidin-1-yl)piperidine-1-carboxylate], the IC50 was determined as 144 nM in experiment [1] and 29 nM in experiment [2].

With `CC[C@@H]1CCC[C@H](C2(OC(=O)N3CCN(CCO)[C@@H](C)C3)CC2)N1S(=O)(=O)c1ccc(Cl)cc1` [(S)-1-((2R,6R)-1-(4-chlorophenylsulfonyl)-6-ethylpiperidin-2-yl)cyclopropyl 4-(2-hydroxyethyl)-3-methylpiperazine-1-carboxylate], the IC50 in experiment [1] turned out to be 10 nM; in experiment [2] it was 13 nM.

Regarding `CC[C@@H]1CCC[C@H](C2(OC(=O)N3CCN(C(C)(C)CO)CC3)CC2)N1S(=O)(=O)c1ccc(F)cc1` [1-((2R,6R)-6-ethyl-1-(4-fluorophenylsulfonyl)piperidin-2-yl)cyclopropyl 4-(1-hydroxy-2-methylpropan-2-yl)piperazine-1-carboxylate], the IC50 in experiment [1] worked out at 25 nM; in experiment [2] it was 10 nM.

As to `O=C(OC1([C@H]2CCC[C@@H](c3cc(F)cc(F)c3)N2S(=O)(=O)c2ccc(Cl)cc2)CC1)N1CCC(N2CCCCC2)CC1` [1-((2R,6S)-1-(4-chlorophenylsulfonyl)-6-(3,5-difluorophenyl)piperidin-2-yl)cyclopropyl 4-(piperidin-1-yl)piperidine-1-carboxylate], in experiment [2], the IC50 is 0.3 nM.
